Experiments:
Cocaine esterase [1] = biological target: T1, Cocaine esterase (Homo sapiens, UniProt O00748); assay: Activity of human recombinant CES2 expressed in baculovirus-infected High Five insect cells assessed as enzyme-mediated compound formation formation treated with oxybutynin at 10 uM for 30 mins by HPLC analysis in presence of 10 uM CES1 inhibitor NDGA; type: ADME; settings: 0.5 h
T1 sequence (O00748 whole entry): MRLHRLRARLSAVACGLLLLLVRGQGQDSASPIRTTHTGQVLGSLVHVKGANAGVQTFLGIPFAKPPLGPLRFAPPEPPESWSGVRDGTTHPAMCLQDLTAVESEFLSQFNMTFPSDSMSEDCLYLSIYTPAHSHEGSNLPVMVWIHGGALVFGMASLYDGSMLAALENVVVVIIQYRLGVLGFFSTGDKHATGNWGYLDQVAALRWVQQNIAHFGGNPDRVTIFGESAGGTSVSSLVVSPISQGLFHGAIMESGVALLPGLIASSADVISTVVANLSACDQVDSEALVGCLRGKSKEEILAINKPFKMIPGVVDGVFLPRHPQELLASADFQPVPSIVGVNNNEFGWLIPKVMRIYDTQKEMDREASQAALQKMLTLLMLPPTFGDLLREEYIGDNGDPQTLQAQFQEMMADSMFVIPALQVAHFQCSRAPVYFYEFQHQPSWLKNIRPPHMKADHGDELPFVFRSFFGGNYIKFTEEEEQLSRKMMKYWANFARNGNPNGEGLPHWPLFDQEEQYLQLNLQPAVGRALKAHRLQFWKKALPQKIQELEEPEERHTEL
How it was run: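 Oxybutynin (10 μM) hydrolysis to CPGA by recombinant CES2-expressing microsomes at 0.1 mg/mL final protein, in 0.05 mol/L Tris-HCl pH 7.6 at 37 °C. Inhibitor was added before a 5 min preincubation, with at most 0.2% final DMSO. Substrate addition started the reaction, which ran 30 min. It was stopped with ACN/1% formic acid plus internal standard. CPGA was quantified by LC-MS/MS in negative MRM mode, as relative activity versus control, in duplicate.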

[2] = Activity of human recombinant CES1b/CES1A1 expressed in baculovirus-infected High Five insect cells assessed as intrinsic clearance for enzyme-mediated 2-cyclohexyl-2-phenylglycolic acid formation per mg of protein by Michaelis-Menten equation; type: ADME
How it was run: (§1)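 Oxybutynin (2.5–250 μM) incubated 15 min at 37 °C in 0.05 mol/L Tris-HCl pH 7.6 after 5 min pre-incubation. Final protein: liver microsomes 0.05, liver cytosol 0.1, recombinant CES1 microsomes 0.05 mg/mL. Stopped with acetonitrile/1% formic acid plus internal standard; CPGA quantified by LC-MS/MS in negative MRM mode; duplicates. Km, Vmax from Michaelis-Menten fit; CLint = Vmax/Km.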

Cocaine esterase [3] = biological target: T1, Cocaine esterase; assay: Activity of human recombinant CES2 expressed in baculovirus-infected High Five insect cells assessed as enzyme-mediated 2-cyclohexyl-2-phenylglycolic acid formation per mg of protein by Michaelis-Menten equation; type: ADME
Cocaine esterase [4] = biological target: T1, Cocaine esterase; assay: Activity of human recombinant CES2 expressed in baculovirus-infected High Five insect cells assessed as 5 uM CES2 inhibitor loperamide-mediated inhibition of enzyme-mediated 2-cyclohexyl-2-phenylglycolic acid formation at 10 uM for 30 mins by HPLC analysis; settings: 0.5 h
Liver microsome [5] = assay: Drug metabolism in human liver microsomes assessed as 2-cyclohexyl-2-phenylglycolic acid formation per mg of protein by Michaelis-Menten equation; type: ADME; how it was run: as §1
Cocaine esterase [6] = biological target: T1, Cocaine esterase; assay: Activity of human recombinant CES2 expressed in baculovirus-infected High Five insect cells assessed as intrinsic clearance for enzyme-mediated 2-cyclohexyl-2-phenylglycolic acid formation per mg of protein by Michaelis-Menten equation; type: ADME
[7] = Drug metabolism in human liver microsomes; type: ADME
Liver cytosol [8] = assay: Drug metabolism in human liver cytosol assessed as 2-cyclohexyl-2-phenylglycolic acid formation by Michaelis-Menten equation; type: ADME, tissue-based; how it was run: as §1
[9] = Activity of human recombinant CES1b/CES1A1 expressed in baculovirus-infected High Five insect cells assessed as enzyme-mediated 2-cyclohexyl-2-phenylglycolic acid formation by Michaelis-Menten equation; type: ADME; how it was run: as §1
Liver microsome [10] = assay: Drug metabolism in human liver microsomes assessed as 2-cyclohexyl-2-phenylglycolic acid formation by Michaelis-Menten equation; type: ADME; how it was run: as §1
Cocaine esterase [11] = biological target: T1, Cocaine esterase; assay: Activity of human recombinant CES2 expressed in baculovirus-infected High Five insect cells assessed as 50 uM CES1 inhibitor clopidogrel-mediated inhibition of enzyme-mediated 2-cyclohexyl-2-phenylglycolic acid formation at 10 uM for 30 mins by HPLC analysis; settings: 0.5 h
[12] = Activity of human recombinant CES1b/CES1A1 expressed in baculovirus-infected High Five insect cells assessed as enzyme-mediated 2-cyclohexyl-2-phenylglycolic acid formation per mg of protein by Michaelis-Menten equation; type: ADME; how it was run: as §1
[13] = Drug metabolism in human liver cytosol; type: ADME, tissue-based
Liver microsome [14] = assay: Intrinsic clearance in human liver microsomes assessed as 2-cyclohexyl-2-phenylglycolic acid formation per mg of protein by Michaelis-Menten equation; type: ADME; how it was run: as §1
Liver cytosol [15] = assay: Drug metabolism in human liver cytosol assessed as 2-cyclohexyl-2-phenylglycolic acid formation per mg of protein by Michaelis-Menten equation; type: ADME, tissue-based; how it was run: as §1
Liver cytosol [16] = assay: Intrinsic clearance in human liver cytosol assessed as 2-cyclohexyl-2-phenylglycolic acid formation per mg of protein by Michaelis-Menten equation; type: ADME, tissue-based; how it was run: as §1
Cocaine esterase [17] = biological target: T1, Cocaine esterase; assay: Activity of human recombinant CES2 expressed in baculovirus-infected High Five insect cells assessed as 5 uM CES1 inhibitor clopidogrel-mediated inhibition of enzyme-mediated 2-cyclohexyl-2-phenylglycolic acid formation at 10 uM for 30 mins by HPLC analysis; settings: 0.5 h
Cocaine esterase [18] = biological target: T1, Cocaine esterase; assay: Activity of human recombinant CES2 expressed in baculovirus-infected High Five insect cells assessed as 30 to 300 uM CES1 inhibitor procainamide-mediated inhibition of enzyme-mediated 2-cyclohexyl-2-phenylglycolic acid formation at 10 uM for 30 mins by HPLC analysis; settings: 0.5 h
[19] = substrate: CCN(CC)CC#CCOC(=O)C(O)(c1ccccc1)C1CCCCC1; assay: Activity of human recombinant CES2 expressed in baculovirus-infected High Five insect cells assessed as enzyme-mediated 2-cyclohexyl-2-phenylglycolic acid formation by Michaelis-Menten equation; type: ADME
[20] = substrate: CCN(CC)CC#CCOC(=O)C(O)(c1ccccc1)C1CCCCC1; assay: Activity of human CES2; type: ADME

With `O=C(O)C(O)(c1ccccc1)C1CCCCC1` (stereo unspecified) as the molecule, how does the Drug metabolism (Cocaine esterase [1]) read?
Its Drug metabolism is “metabolite_detected”.

What does the source list for `CCN(CC)CC#CCOC(=O)C(O)(c1ccccc1)C1CCCCC1.Cl` (stereo unspecified) [OXYBUTYNIN CHLORIDE]?
clearance [2]: 18 µL/min/mg; Vmax (Cocaine esterase [3]): 32 pmol/min; inhibition (INH) (Cocaine esterase [4]): 58%; Vmax (Liver microsome [5]): 130 pmol/min; clearance (Cocaine esterase [6]): 0.51 µL/min/mg; Km [7]: 22 µM; Km (Liver cytosol [8]): 13 µM; Km [9]: 17 µM; Km (Liver microsome [10]): 22 µM; inhibition (INH) (Cocaine esterase [11]): 53%; Vmax [12]: 310 pmol/min; Km [13]: 13 µM; CLint (Liver microsome [14]): 5.9 µL/min/mg; Vmax (Liver cytosol [15]): 110 pmol/min; CLint (Liver cytosol [16]): 8.2 µL/min/mg; inhibition (INH) (Cocaine esterase [17]): < 11%; inhibition (INH) (Cocaine esterase [18]): < 14%

B1: Cocaine esterase (Homo sapiens) (protein)
chain: T1 sequence (O00748 whole entry)
With B1 as the molecule, how does the Km [19] read?
Its Km is 62 µM.

What about the Km [20] of the same molecule?
The Km was 1100 µM.

What about the Vmax [20] of the same molecule?
The Vmax was 0.36 µmol/min/mg.

From ChEMBL document CHEMBL3526045, “Conclusive identification of the oxybutynin-hydrolyzing enzyme in human liver” (Drug Metab Dispos, 2012)
